Test results taken from ChEMBL document CHEMBL1141484, “Radiosyntheses of two positron emission tomography probes: [11C]Oseltamivir and its active metabolite [11C]Ro 64-0802” (Bioorg Med Chem Lett, 2008).

Assay: Ratio of drug level in brain to blood in iv dosed mouse
Type: ADME, organism-based
Settings: brain/whole blood, read-out: BBR
How it was run: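 Brain/blood radioactivity ratio was taken from decay-corrected %ID/g tissue in whole brain and blood. Samples came from male Wister mice (30 g, 7 weeks) given the 11C tracer iv by tail vein (average 20 MBq/400 µL). Mice were sacrificed at 1–60 min after injection, three per time point.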

| Kp | SMILES |
| --- | --- |
| 0.07 | CCOC(=O)C1=C[C@@H](OC(CC)CC)[C@H](N[11C](C)=O)[C@@H](N)C1 |
| 0.06 | CCC(CC)O[C@@H]1C=C(C(=O)O)C[C@H](N)[C@H]1N[11C](C)=O |
